Key:
[1] = folding enthalpy; higher = less favourable; fluorescence melt of hairpins on a sequencing array, two-state fit; conditions: sodium 0.088 M
Procedure, shortened: (§1)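 To match UV melts, fitted temperatures were raised by 9.35 °C. These fits were bootstrapped two-state models that gave melting temperature and folding enthalpy, combined by inverse variance over four replicates. The input was normalised Cy3 fluorescence of library hairpins with annealed Cy3 and quencher oligos on a sequenced MiSeq flow cell, imaged in 50 mM Na-HEPES pH 8.0, 25 mM NaCl in 2.5 °C steps up to 60 °C.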

[2] = melting temperature; fluorescence melt of hairpins on a sequencing array, two-state fit, raised by 9.35 °C to match UV melts; conditions: sodium 0.088 M
Procedure, shortened: as §1

Row | Sequence | folding enthalpy [1] | Tm [2]
1 | GATCTTTCCGAAGATC ((((((....)))))) | -139 kJ/mol | 46.4 °C
2 | GATCTTTCGTAAGATC ((((((....)))))) | -128 kJ/mol | 44.4 °C
3 | GATCTTTTGAAAGATC ((((((....)))))) | -118 kJ/mol | 44.7 °C
4 | GATCTTTTGTAAGATC ((((((....)))))) | -130 kJ/mol | 44.2 °C
5 | GATGACCGAAAGGTAATC (((.(((....))).))) | -97.7 kJ/mol | 47.1 °C
6 | GATGACCGAAAGGTATC (((.(((....)))))) | -69.2 kJ/mol | 34.7 °C
7 | GATGACCGAAAGGTGATC (((.(((....))).))) | -112 kJ/mol | 47.7 °C
8 | GATGACGAAAGTCACATC ((((((....)))..))) | -36.5 kJ/mol | 29.2 °C
9 | GATGACGAAAGTCGAATC ((((((....)))..))) | -57.4 kJ/mol | 33 °C
10 | GATGACGAAAGTCGATC ((((((....))).))) | -78.5 kJ/mol | 45.2 °C
11 | GATGACGAAAGTCGTATC ((((((....)))..))) | -50.8 kJ/mol | 36 °C
12 | GATGACGAAAGTCTCATC ((((((....)))..))) | -40.7 kJ/mol | 32.5 °C
13 | GATGACGAAAGTCTTATC ((((((....)))..))) | -52 kJ/mol | 25.5 °C
14 | GATGACGGAAACGTCGTC ((.((((....)))).)) | -181 kJ/mol | 52.8 °C
15 | GATGAGAAATCATC (((((....))))) | -86.3 kJ/mol | 39.8 °C
16 | GATGAGCGAAAGCTTATC (((.(((....))).))) | -118 kJ/mol | 49.1 °C
17 | GATGAGGGAAACCTCACC (.(((((....))))).) | -65.7 kJ/mol | 35.5 °C
18 | GATGATGGAAACATCATC (((((((....))))))) | -188 kJ/mol | 58.1 °C
19 | GATGCACGAAAGTGATC (((.(((....)))))) | -56.9 kJ/mol | 36.6 °C
20 | GATGCAGAAATGCATC ((((((....)))))) | -154 kJ/mol | 58.7 °C
21 | GATGCAGCGAAAGCTATC (((..(((....)))))) | -37.9 kJ/mol | 24.7 °C
22 | GATGCAGGAAACTGCATC (((((((....))))))) | -182 kJ/mol | 64.7 °C
23 | GATGCCGAAAGGCCTATC ((((((....)))..))) | -27.9 kJ/mol | 24 °C

Row | Sequence | folding enthalpy [1] | Tm [2]
24 | GATGCCGAAAGGCGGATC ((((((....)))..))) | -43.9 kJ/mol | 40.5 °C
25 | GATGCGCCGAAAGGCATC (((..(((....)))))) | -51.7 kJ/mol | 31.4 °C
26 | GATGCGGGAAACCGCGTC ((.((((....)))).)) | -80.2 kJ/mol | 59.9 °C
27 | GATGCGGGAAACCGTGTC ((..(((....)))..)) | -110 kJ/mol | 43.7 °C
28 | GATGCGGGAAACTGCGTC ((.((.(....).)).)) | -88.3 kJ/mol | 44.2 °C
29 | GATGGAGGAAACCCCATC (((((.(....).))))) | -132 kJ/mol | 43 °C
30 | GATGGCCGAAAGGCGATC (((.(((....))).))) | -100 kJ/mol | 52.8 °C
31 | GATGGCGAAAGCCCGATC ((((((....)))..))) | -41.4 kJ/mol | 27.7 °C
32 | GATGGCGAAAGCCGATC ((((((....))).))) | -64.3 kJ/mol | 47.6 °C
33 | GATGGGAAACCATC (((((....))))) | -111 kJ/mol | 49.9 °C
34 | GATGGGACGAAAGTCATC (((..(((....)))))) | -64.3 kJ/mol | 31.9 °C
35 | GATGGGCGAAAGCCTATC (((.(((....))).))) | -93.2 kJ/mol | 53.9 °C
36 | GATGGGGAAACCCATC ((((((....)))))) | -143 kJ/mol | 57.8 °C
37 | GATGGGGGAAACCCCACC (.(((((....))))).) | -52.6 kJ/mol | 39.9 °C
38 | GATGGGGGAAACCCTATC (((.(((....))).))) | -97.8 kJ/mol | 45 °C
39 | GATGTACCGAAAGGTATC (((..(((....)))))) | -58.7 kJ/mol | 32.2 °C
40 | GATGTAGGAAACTACATC (((((((....))))))) | -169 kJ/mol | 54.6 °C
41 | GATGTAGGAAACTGCATC ((((.((....)).)))) | -145 kJ/mol | 45 °C
42 | GATGTCGCGAAAGCGATC (((..(((....)))))) | -35.6 kJ/mol | 31.1 °C
43 | GATGTGCGAAAGCAGATC (((.(((....))).))) | -137 kJ/mol | 52.5 °C
44 | GATGTGGGAAACCACACC (.(((((....))))).) | -59 kJ/mol | 39 °C
45 | GATGTGGGAAACCACGTC ((.((((....)))).)) | -111 kJ/mol | 51 °C
46 | GATGTGGGAAACCATGTC ((..(((....)))..)) | -136 kJ/mol | 34.9 °C

Row | Sequence | folding enthalpy [1] | Tm [2]
47 | GATGTTCCGAAAGGAATC (((..(((....)))))) | -55.1 kJ/mol | 32.4 °C
48 | GATGTTGCGAAAGCAATC (((..(((....)))))) | -45.8 kJ/mol | 32.7 °C
49 | GATTAACGAAAGTTATC (((.(((....)))))) | -55.4 kJ/mol | 31.3 °C
50 | GATTACCCGAAAGGGATC (((..(((....)))))) | -50.5 kJ/mol | 26.3 °C
51 | GATTACCGAAAGGTCATC (((.(((....))).))) | -121 kJ/mol | 38.2 °C
52 | GATTACGAAAGTAAAATC ((((((....)))..))) | -73.6 kJ/mol | 28.5 °C
53 | GATTACGAAAGTAGATC ((((((....))).))) | -79.4 kJ/mol | 29 °C
54 | GATTAGGGAAACTTAATC (((((.(....).))))) | -72.6 kJ/mol | 29.1 °C
55 | GATTATGCGAAAGCAATC (((..(((....)))))) | -41.5 kJ/mol | 23.4 °C
56 | GATTCCCCGAAAGGGATC (((..(((....)))))) | -50.8 kJ/mol | 29.2 °C
57 | GATTCCGAAAGGAGAATC ((((((....)))..))) | -72.6 kJ/mol | 32.7 °C
58 | GATTCCGAAAGGAGCATC ((((((....)))..))) | -48.7 kJ/mol | 27.3 °C
59 | GATTCCGGAAACGAAATC ((((.((....)).)))) | -132 kJ/mol | 34.3 °C
60 | GATTCGAAAGAATC (((((....))))) | -124 kJ/mol | 51.5 °C
61 | GATTCGGAAACGAATC ((((((....)))))) | -135 kJ/mol | 58.6 °C
62 | GATTCTGGAAACAGAACC (.(((((....))))).) | -73.7 kJ/mol | 33.6 °C
63 | GATTCTGGAAACAGAATC (((((((....))))))) | -184 kJ/mol | 55 °C
64 | GATTGAGGAAACTCAATC (((((((....))))))) | -219 kJ/mol | 53.6 °C
65 | GATTGCCGAAAGGCTATC (((.(((....))).))) | -79.7 kJ/mol | 51.4 °C
66 | GATTGCGAAAGCAACATC ((((((....)))..))) | -38.7 kJ/mol | 28.5 °C
67 | GATTGCGAAAGCAGTATC ((((((....)))..))) | -45.7 kJ/mol | 32.1 °C
68 | GATTGCGAAAGCATAATC ((((((....)))..))) | -53.4 kJ/mol | 33.1 °C

Reference: the array DNA melting data of Ke et al. (doi:10.1101/2024.01.08.574731)
